# Assay results published in ChEMBL document CHEMBL1150572, “Isolation and structures of haterumadioxins A and B, cytotoxic endoperoxides from the Okinawan sponge Plakortis lita” (J Nat Prod, 2001).
# Assays:
# [1] = test system: MDA-MB-231; assay: Growth inhibition of human MDA-MB-231 cells; assay type: functional
# [2] = test system: KM12; assay: Growth inhibition of human KM12 cells; assay type: functional
# [3] = test system: SF-268; assay: Growth inhibition of human SF268 cells; assay type: functional
# [4] = test system: HCC 2998; assay: Growth inhibition of human HCC2998 cells; assay type: functional
# [5] = test system: U-251; assay: Growth inhibition of human U251 cells; assay type: functional
# [6] = test system: A549; assay: Growth inhibition of human A549 cells; assay type: functional
# [7] = test system: HCT-15; assay: Growth inhibition of human HCT15 cells; assay type: functional
# [8] = test system: OVCAR-3; assay: Growth inhibition of human OVCAR-3 cells; assay type: functional
# [9] = test system: NCI-H522; assay: Growth inhibition of human NCI-H522 cells; assay type: functional
# [10] = test system: LOX IMVI; assay: Growth inhibition of human LOXIMVI cells; assay type: functional
# [11] = test system: MKN-28; assay: Growth inhibition of human MKN28 cells; assay type: functional
# [12] = test system: NCI-H460; assay: Growth inhibition of human NCI-H460 cells; assay type: functional
# [13] = test system: DU-145; assay: Growth inhibition of human DU145 cells; assay type: functional
# [14] = test system: HT-29; assay: Growth inhibition of human HT-29 cells; assay type: functional
# [15] = test system: PC-3; assay: Growth inhibition of human PC3 cells; assay type: functional
# [16] = test system: MKN-74; assay: Growth inhibition of human MKN74 cells; assay type: functional
# [17] = Growth inhibition of human HBC5 cells; assay type: functional
# [18] = test system: OVCAR-8; assay: Growth inhibition of human OVCAR8 cells; assay type: functional
# [19] = test system: SNB-78; assay: Growth inhibition of human SNB78 cells; assay type: functional
# [20] = test system: DMS-114; assay: Growth inhibition of human DMS114 cells; assay type: functional
# [21] = test system: ACHN; assay: Growth inhibition of human ACHN cells; assay type: functional
# [22] = test system: DMS-273; assay: Growth inhibition of human DMS273 cells; assay type: functional
# [23] = test system: SF-539; assay: Growth inhibition of human SF539 cells; assay type: functional
# [24] = test system: P388; assay: Cytotoxicity against mouse P388 cells; assay type: functional, cell-based
# In short: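 Murine P388 leukemia cells, 2 × 10^4 cells/mL, in RPMI-1640 with 10% FBS, 10 µM 2-hydroxyethyl disulfide and kanamycin (100 µg/mL). Samples were added in MeOH. Cells were incubated 4 days at 37 °C in humidified 5% CO2, then counted by MTT. IC50 (50% inhibition of cell growth) was read from the growth curve.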
# [25] = test system: MKN-7; assay: Growth inhibition of human MKN7 cells; assay type: functional
# [26] = test system: OVCAR-5; assay: Growth inhibition of human OVCAR5 cells; assay type: functional
# [27] = test system: SF-295; assay: Growth inhibition of human SF295 cells; assay type: functional
# [28] = test system: NCI-H23; assay: Growth inhibition of human NCI-H23 cells; assay type: functional
# [29] = test system: HCT-116; assay: Growth inhibition of human HCT116 cells; assay type: functional
# [30] = Growth inhibition of human BSY1 cells; assay type: functional; settings: BSY-1
# [31] = test system: St-4; assay: Growth inhibition of human St-4 cells; assay type: functional
# [32] = Growth inhibition of human HBC4 cells; assay type: functional
# [33] = test system: MKN-45; assay: Growth inhibition of human MKN45 cells; assay type: functional
# [34] = Growth inhibition of human MKN1 cells; assay type: functional; settings: MKN-1
# [35] = test system: SK-OV-3; assay: Growth inhibition of human SKOV3 cells; assay type: functional
# [36] = test system: OVCAR-4; assay: Growth inhibition of human OVCAR4 cells; assay type: functional
# [37] = test system: SNB-75; assay: Growth inhibition of human SNB75 cells; assay type: functional
# [38] = Growth inhibition of human RXF631L cells; assay type: functional; settings: RXF 631
# [39] = test system: MCF7; assay: Growth inhibition of human MCF7 cells; assay type: functional
# [40] = test system: NCI-H226; assay: Growth inhibition of human NCI-H226 cells; assay type: functional
structure (smiles),measurement,setting,value
CC/C=C/[C@H](CC)C[C@]1(CC)C=C(CC)[C@H](CC(=O)O)OO1 [HATERUMADIOXIN A],GI50,[1],1860 nM
same,GI50,[2],1820 nM
same,GI50,[3],1820 nM
same,GI50,[4],1910 nM
same,GI50,[5],1780 nM
same,GI50,[6],1950 nM
same,GI50,[7],1700 nM
same,GI50,[8],1550 nM
same,GI50,[9],1860 nM
same,GI50,[10],100 nM
same,GI50,[11],2240 nM
same,GI50,[12],1820 nM
same,GI50,[13],1700 nM
same,GI50,[14],1950 nM
same,GI50,[15],1910 nM
same,GI50,[16],2190 nM
same,GI50,[17],1320 nM
same,GI50,[18],2140 nM
same,GI50,[19],1860 nM
same,GI50,[20],1480 nM
same,GI50,[21],1170 nM
same,GI50,[22],1410 nM
same,GI50,[23],1820 nM
same,IC50,[24],11 ng/mL
same,GI50,[25],1910 nM
same,GI50,[26],1820 nM
same,GI50,[27],1780 nM
same,GI50,[28],5500 nM
same,GI50,[29],1550 nM
same,GI50,[30],1780 nM
same,GI50,[31],2090 nM
same,GI50,[32],1170 nM
same,GI50,[33],2040 nM
same,GI50,[34],832 nM
same,GI50,[35],2000 nM
same,GI50,[36],676 nM
same,GI50,[37],1660 nM
same,GI50,[38],1700 nM
same,GI50,[39],1740 nM
same,GI50,[40],1780 nM
CCCC[C@H](CC)C[C@]1(CC)C=C(CC)[C@H](CC(=O)O)OO1 [HATERUMADIOXIN B],IC50,[24],5.5 ng/mL
